20 compounds from ChEMBL document CHEMBL1914351, “Design, synthesis and biological evaluation of 3-substituted 2,5-dimethyl-N-(3-(1H-tetrazol-5-yl)phenyl)pyrroles as novel potential HIV-1 gp41 inhibitors” (Bioorg Med Chem, 2011) can be followed below.

Data set [1] is described as follows: Selectivity index, ratio of CC50 for human MT2 cells to EC50 for HIV1 3B. The class given is toxicity, cell-based. As to conditions: read-out: Ratio CC50/EC50; call rule not given here. The essentials:
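Ratio CC50/EC50, CC50 from XTT cytotoxicity in MT-2 cells over 4 days and EC50 from p24 inhibition in HIV-1 IIIB-infected MT-2 cells at day 4.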

The subject of data set [2] is Human immunodeficiency virus 1. The data set is described as follows: Antiviral activity against HIV1 3B infected in human MT2 cells assessed as inhibition of p24 production after 4 days by ELISA. In kind it is functional, organism-based. A general note: ELISA stands for enzyme-linked immunosorbent assay.
Data set [3] is described as follows: Cytotoxicity against human MT2 cells after 4 days using XTT assay. In kind it is cell-based. The essentials:
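MT-2 cells (5×10^5/mL) mixed with equal volume of graded compound concentrations, 37 °C for 4 days; XTT (1 mg/mL) containing 0.02 µM PMS added, A450 read after 4 h. CC50 calculated by CalcuSyn; triplicate, mean ± SD.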
Background: Tetrazolium assays rely on reduction of a dye to a coloured formazan, in cell work by metabolically active cells.

A short description of data set [4]: Inhibition of HIV1 gp41 assessed as gp41-six-helix bundle formation after 30 mins by sandwich ELISA. Also on record: species or system Human immunodeficiency virus 1. The essentials:
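N36 peptide (2 µM) preincubated with graded compound concentrations at 37 °C for 30 min, then C34 (2 µM) added for another 30 min at 37 °C. Mixture captured on plates coated with anti-6-HB rabbit IgG (10 µg/mL); detected with mAb NC-1, biotinylated anti-mouse IgG, SA-HRP, TMB; A450. Percent inhibition calculated; triplicate.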

The mark [5] stands for this setting: Human immunodeficiency virus 1, 3B, MT2, 96 h, read-out: EC50.

The EC50 is the concentration at which the effect is half-maximal. Usually CC50 stands for the concentration at which the toxic effect on the cells reaches its halfway point. The low end stands for greater toxicity to the cells, the high end for lower toxicity to the cells. One may read the IC50 as the concentration that gives 50% inhibition. For `Cc1cc(/C=C2\SC(=S)N(Cc3ccccc3)C2=O)c(C)n1-c1cccc(-c2nnn[nH]2)c1`, the selectivity ratio in data set [1] was determined as 12. For the same compound, in data set [2] (setting [5]), the EC50 was determined as 12.3 µM. The compound further gave a half-maximal cytotoxic concentration (CC50) at 96 h in data set [3] of 150 µM. Further, in data set [4] (read-out: IC50), the IC50 is 12.7 µM.

With `Cc1cc(/C=C2\SC(=S)N(c3cccc(C(F)(F)F)c3)C2=O)c(C)n1-c1cccc(-c2nnn[nH]2)c1`, the selectivity ratio in data set [1] amounted to 2.3. For the same compound, the EC50 in data set [2] (setting [5]) stood at 6.8 µM. Half-maximal cytotoxicity in data set [3] (CC50 at 96 h) was put at 15.8 µM. Further, in data set [4], the IC50 result is on record as “Not Active”.

For `CCOC(=O)C(=Cc1cc(C)n(-c2cccc(-c3nnn[nH]3)c2)c1C)C(=O)OCC`, the selectivity ratio in data set [1] worked out at 4.5. Also, the concentration for a half-maximal effect (EC50) in data set [2] (setting [5]) amounted to 17.2 µM. For the same compound, the CC50 at 96 h in data set [3] was 77.4 µM. Besides, the IC50 in data set [4] (read-out: IC50) was determined as 12.1 µM.

With `Cc1cc(/C=C2\SC(=S)N(c3ccccc3)C2=O)c(C)n1-c1cccc(-c2nnn[nH]2)c1`, the selectivity ratio in data set [1] stood at 19. Besides, in data set [2] (setting [5]), the 50% effective concentration (EC50) worked out at 3.2 µM. Besides, the midpoint of cytotoxicity in data set [3], the CC50 at 96 h, lay at 61 µM. The half-inhibitory concentration (IC50) in data set [4] (read-out: IC50) turned out to be 4.4 µM.

For the compound `Cc1cc(/C=C2\SC(=S)N(c3cccc([N+](=O)[O-])c3)C2=O)c(C)n1-c1cccc(-c2nnn[nH]2)c1`, the selectivity ratio in data set [1] turned out to be 3.2. The EC50 in data set [2] (setting [5]) turned out to be 23.9 µM. Further, the CC50 at 96 h in data set [3] was 77 µM. Also, the 50% inhibitory concentration (IC50) in data set [4] (read-out: IC50) was found to be 3.2 µM.

For `Cc1cc(/C=C2\SC(=S)N(c3ccc(O)cc3)C2=O)c(C)n1-c1cccc(-c2nnn[nH]2)c1`, in data set [1], the selectivity ratio was 1.8. Further, in data set [2] (setting [5]), the EC50 is 25.7 µM. This compound also gave a CC50 at 96 h in data set [3] of 45.6 µM. Further, the IC50 in data set [4] (read-out: IC50) stood at 20.6 µM.

Regarding `Cc1cc(/C=C2\SC(=S)N(c3ccc(Br)cc3)C2=O)c(C)n1-c1cccc(-c2nnn[nH]2)c1`, the selectivity ratio in data set [1] came out at 21. Besides, the EC50 in data set [2] (setting [5]) was determined as 2.2 µM. Besides, in data set [3], half-maximal cytotoxicity (CC50 at 96 h) was put at 46.8 µM. Further, the IC50 in data set [4] (read-out: IC50) came out at 4.6 µM.

As to `Cc1cc(/C=C2\NC(=O)N(c3cccc(C(F)(F)F)c3)C2=O)c(C)n1-c1cccc(-c2nnn[nH]2)c1`, the selectivity ratio in data set [1] turned out to be 1.6. Also, the EC50 in data set [2] (setting [5]) was determined as 48.9 µM. The 50% cytotoxic concentration (CC50) at 96 h in data set [3] is 76.5 µM. Besides, the concentration for half-maximal inhibition (IC50) in data set [4] (read-out: IC50) was determined as 41.6 µM.

As for `O=C(O)c1cc(-n2cccc2)ccc1Cl`, the IC50 in data set [4] (read-out: IC50) came out at 58.7 µM.

In the case of `Cc1cc(/C=C/[N+](=O)[O-])c(C)n1-c1cccc(-c2nnn[nH]2)c1`, the selectivity ratio in data set [1] worked out at 2.7. Further, the EC50 in data set [2] (setting [5]) is 29.3 µM. In data set [3], this compound showed a 50% cytotoxic concentration (CC50) at 96 h of 78.8 µM. In addition, in data set [4], the IC50 result is “Not Active”.

Take `COc1ccc(N2C(=O)N/C(=C\c3cc(C)n(-c4cccc(-c5nnn[nH]5)c4)c3C)C2=O)cc1`: the selectivity ratio in data set [1] is 2. For the same compound, the concentration for a half-maximal effect (EC50) in data set [2] (setting [5]) was 51.6 µM. Besides, half-maximal cytotoxicity in data set [3] (CC50 at 96 h) was put at 101 µM. Also, the IC50 in data set [4] (read-out: IC50) was found to be 22.6 µM.

On to `Cc1cc(C=C(C#N)C#N)c(C)n1-c1cccc(-c2nnn[nH]2)c1`, for which the EC50 result in data set [2] (mt2) is “Not Active”. This compound also came in with a 50% cytotoxic concentration (CC50) at 96 h in data set [3] of over 400 µM. Further, the 50% inhibitory concentration (IC50) result in data set [4] was “Not Active”.

As for `Cc1cc(/C=C2\SC(=S)N(CCc3ccccc3)C2=O)c(C)n1-c1cccc(-c2nnn[nH]2)c1`, in data set [1], the selectivity ratio was determined as 11. Moreover, the EC50 in data set [2] (setting [5]) stood at 4.1 µM. For the same compound, the CC50 at 96 h in data set [3] amounted to 45.7 µM. Besides, in data set [4] (read-out: IC50), the 50% inhibitory concentration (IC50) stood at 28.1 µM.

For the compound `Cc1ccc(C)n1-c1cccc(-c2nnn[nH]2)c1`, the selectivity ratio in data set [1] stood at 32. In data set [4] (read-out: IC50), the half-maximal inhibitory concentration (IC50) came out at 25.6 µM.

As to `Cc1cc(/C=C2\SC(=S)N(c3cccc(Br)c3)C2=O)c(C)n1-c1cccc(-c2nnn[nH]2)c1`, the selectivity ratio in data set [1] came to 2.3. Besides, the EC50 in data set [2] (setting [5]) is 9.8 µM. Besides, in data set [3], the midpoint of cytotoxicity, the CC50 at 96 h, lay at 22.6 µM. Further, the half-inhibitory concentration (IC50) result in data set [4] is reported as “Not Active”.

Turning to `CCOC(=O)/C(C#N)=C/c1cc(C)n(-c2cccc(-c3nnn[nH]3)c2)c1C`, the selectivity ratio in data set [1] was 4.3. Also, in data set [2] (setting [5]), the EC50 was found to be 18 µM. Also, the midpoint of cytotoxicity in data set [3], the CC50 at 96 h, lay at 76.8 µM. The IC50 result in data set [4] is given as “Not Active”.

Turning to `Cc1cc(/C=C2\SC(=S)N(c3ccc(C(F)(F)F)cc3)C2=O)c(C)n1-c1cccc(-c2nnn[nH]2)c1`, the selectivity ratio in data set [1] came out at 2.1. Besides, the EC50 in data set [2] (setting [5]) came out at 13.1 µM. The compound also had a CC50 at 96 h in data set [3] of 27.1 µM. For the same compound, the half-inhibitory concentration (IC50) in data set [4] (read-out: IC50) stood at 2.7 µM.

Turning to `Cc1cc(/C=C2\SC(=S)N(c3cccc(O)c3)C2=O)c(C)n1-c1cccc(-c2nnn[nH]2)c1`, in data set [1], the selectivity ratio was determined as 5.7. The EC50 in data set [2] (setting [5]) is 6.3 µM. In data set [3], this compound displayed a 50% cytotoxic concentration (CC50) at 96 h of 35.6 µM. The IC50 in data set [4] (read-out: IC50) was 7.7 µM.

For the compound `COc1cccc(N2C(=O)/C(=C/c3cc(C)n(-c4cccc(-c5nnn[nH]5)c4)c3C)SC2=S)c1`, the selectivity ratio in data set [1] was found to be 6.8. In addition, the concentration giving a half-maximal response (EC50) in data set [2] (setting [5]) came to 6 µM. The compound also came in with a half-maximal cytotoxic concentration (CC50) at 96 h in data set [3] of 40.6 µM. In addition, the concentration for half-maximal inhibition (IC50) in data set [4] (read-out: IC50) came to 3.1 µM.

`COc1ccc(N2C(=O)/C(=C/c3cc(C)n(-c4cccc(-c5nnn[nH]5)c4)c3C)SC2=S)cc1`: in data set [1], the selectivity ratio amounted to 1.8. Moreover, the EC50 in data set [2] (setting [5]) came to 47.9 µM. The compound also showed a cytotoxic concentration (CC50) at 96 h in data set [3] of 87 µM. In data set [4] (read-out: IC50), the IC50 was found to be 9.2 µM.
